Like-named read-outs stand apart in the source and are kept apart here.
How the values were obtained:
[1] = particularly at physiological pH; ref Jungbauer, et al., 2009; cited from earlier work
primary murine microglia = assay: Microglial uptake by confocal fluorescence microscopy; format: cell-based, murine (C57BL/6); conditions: for uptake by primary microglia, unlabeled Aβ42: immunostained with AF488-conjugated secondary antibody
Method in brief: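 Microglia in glass-bottom dishes in serum- and GM-CSF-free medium at 37 °C. Conditions: 10 µM AF488-Aβ42 over time; various concentrations for 10 min; 5 µM labeled (imaged directly) or unlabeled Aβ42 (Ab9 1:5000, NL493 secondary). Fixed in 3.7% formaldehyde, DAPI, 40X confocal at fixed settings. ImageJ gave background-corrected cell fluorescence, or integrated density per nucleus. Two or three experiments.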

[2] = Solubility during SEC isolation in aCSF; format: physicochemical; conditions: SEC isolation on Superdex 75 in aCSF pH 7.8
Method in brief: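 It stood 30 min–4 h at room temperature and was spun at 18,000g. Supernatant ran on a BSA-coated Superdex 75 column in aCSF at 0.5 mL min−1, A280 monitored, with fractions kept on ice.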

AF488-N-terminal-labeled Aβ42: N-terminally AF488-labeled Aβ42 of Jungbauer et al., 2009
solubility [1]: limited solubility

unlabeled Aβ42 protofibrils: Aβ1–42 soluble protofibrils formed in aCSF and isolated by SEC
uptake by primary microglia, unlabeled Aβ42 (primary murine microglia; 5 µM): rapid and extensive

AF488-Aβ42 monomers: Aβ42 monomers labeled at primary amines with Alexa Fluor 488 TFP ester, isolated by SEC
solubility [2]: solubility issues were not encountered | uptake by primary microglia, AF488-labeled Aβ42 (primary murine microglia; 5 µM, imaged directly): not taken up readily | internalization by microglia (confocal) (primary murine microglia; 10 µM, 37 °C, time course, 40X confocal, ImageJ quantitation): Much lower levels

unlabeled Aβ42 monomers: Aβ1–42 monomers isolated by SEC in aCSF
uptake by primary microglia, unlabeled Aβ42 (primary murine microglia; 5 µM): not taken up readily

Source: publication PMC5018462 (Brain research, 2016)
